Test [1] is described as follows: Inhibition of HCV genotype 1b NS5Bdelta21 RNA dependent RNA polymerase expressed in Escherichia coli JM109 (DE3). More on the design: species or system Hepatitis C virus subtype 1b.
Test [2] has as its system Hepatitis C virus. The experiment in a line: Antiviral activity against Hepatitis C virus Con1 genotype 1b expressing NS2-NS5B infected in human HuH7 cells after 72 hrs by luciferase reporter gene assay. The class given is functional, organism-based, Hepacivirus hominis. The conditions noted are these: isolate Con1, Huh-7, 72 h. The method in brief: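 Cells carrying a bicistronic luciferase reporter subgenomic replicon (Con1 GT-1b, NS2-NS5B coding region) were incubated with compound for 72 h. Relative luciferase levels were then read with Bright-Glo substrate, and EC50 values were derived from these readings.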
For orientation: Reporter assays use an easily measured gene product as a stand-in for the process of interest.

The species named for test [3] is Homo sapiens. The experiment in a line: Inhibition of DNA polymerase-alpha (unknown origin).
In test [4] the target is DNA polymerase beta (Homo sapiens) (UniProt P06746). Briefly: Inhibition of DNA polymerase-beta (unknown origin).
The species entered for test [5] is Homo sapiens. Briefly: Inhibition of DdRp-2 (unknown origin).
Test [6] deals with Enterovirus C. The experiment in a line: Inhibition of poliovirus RdRp.
For test [7], the species on record is Homo sapiens. Briefly: Inhibition of DNA polymerase-gamma (unknown origin).

In ChEMBL document CHEMBL3120048 (J Med Chem, 2014) one finds IC50, EC50 and inhibition data, which are given here for 15 compounds.

Calls of active or inactive are those of the source. The calls are words filed in the database; no cut-off is given here.

A word on the IC50: it is the concentration that gives 50% inhibition. Low readings indicate inhibition by little substance, high ones a need for much substance. The EC50 is the concentration at which the effect is half-maximal. Read a low EC50 as an effect from little substance.

Turning to `C[C@@H](NC(=O)c1ccc2c(n1)nc(-c1ccoc1)n2C1CCCCC1)C(=O)Nc1ccc(/C=C/C(=O)O)cc1`, in test [1], the IC50 came to 330 nM.

As to `O=C(O)/C=C/c1ccc(NC(=O)C2(NC(=O)c3ccc4c(c3)nc(-c3ccoc3)n4C3CCCCC3)CCNCC2)cc1`, in test [2], the EC50 was 5000 nM. In test [1], this compound displayed an IC50 of 43 nM.

As to `Cn1c(C(=O)O)cc2cc(NC(=O)C3(NC(=O)c4ccc5c(c4)nc(-c4ccoc4)n5C4CCCCC4)CCCNC3)ccc21` (single isomer, unassigned; enantiomer 2), in test [1], inhibition was half-maximal at 84 nM (IC50).

In the case of `Cn1c(C2(NC(=O)c3ccc4c(C5CCCC5)c(-c5ncc(Br)cn5)n(C)c4c3)CCC2)nc2ccc(/C=C/C(=O)O)cc21` [DELEOBUVIR], the inhibition result in test [3], in test [4], in test [5], in test [6] and in test [7] was “inactive” throughout. This compound displayed a 50% inhibitory concentration (IC50) in test [1] of 50 nM.

Take `C[C@@H](NC(=O)c1ccc2c(c1)nc(-c1ccoc1)n2C1CCCCC1)C(=O)Nc1ccc(/C=C/C(=O)O)cc1`: the half-inhibitory concentration (IC50) in test [1] was 88 nM.

Consider `Cn1c(C(=O)O)cc2cc(NC(=O)C3(NC(=O)c4ccc5c(c4)nc(-c4ccoc4)n5C4CCCCC4)CCNCC3)ccc21`, for which the midpoint of inhibition in test [1], the IC50, lay at 55 nM.

Turning to `Cn1c(C2(NC(=O)c3ccc4c5c(n(C)c4c3)CCCC53CCCCC3)CCC2)nc2ccc(/C=C/C(=O)O)cc21`, a half-maximal response in test [2] (EC50) required 49 nM. The compound also showed an IC50 in test [1] of 180 nM.

In the case of `Cc1c(C(=O)N[C@H](C)C(=O)Nc2ccc(/C=C/C(=O)O)cc2)ccc2c1nc(-c1ccoc1)n2C1CCCCC1`, the IC50 in test [1] stood at 890 nM.

Compound `Cn1c(C2(NC(=O)c3ccc4c5c(n(C)c4c3)CCCC53CCCCC3)CCC2)nc2cc3cc(C(=O)O)sc3cc21` registered a concentration giving a half-maximal response (EC50) in test [2] of 38 nM. The half-inhibitory concentration (IC50) in test [1] worked out at 350 nM.

As for `CCOc1cc(NC(=O)C2(NC(=O)c3ccc4c5c(n(C)c4c3)CCCC53CCCCC3)CCC2)ccc1/C=C/C(=O)O`, the EC50 in test [2] came to 94 nM. This compound showed a half-maximal inhibitory concentration (IC50) in test [1] of 460 nM.

`Cn1c(C(=O)O)cc2cc(NC(=O)C3(NC(=O)c4ccc5c(c4)nc(-c4ccoc4)n5C4CCCCC4)CCCNC3)ccc21` (single isomer, unassigned; enantiomer 1) displayed a half-maximal inhibitory concentration (IC50) in test [1] of 1300 nM.

Compound `Cn1c2c(c3ccc(C(=O)O)cc31)C1(CCCCC1)CCC2` had an EC50 in test [2] greater than 11000 nM. Further, the half-inhibitory concentration (IC50) in test [1] was determined as 16000 nM.

Consider `COc1ccc2c(c1)OCCn1c-2c(C2CCCCC2)c2ccc(C(=O)NC3(C(=O)Nc4ccc(/C=C/C(=O)O)cc4)CCC3)cc21`, for which the EC50 in test [2] stood at 4 nM. In test [1], the concentration for half-maximal inhibition (IC50) was 560 nM.

Turning to `Cc1cc2c(cc1C(=O)N[C@H](C)C(=O)Nc1ccc(/C=C/C(=O)O)cc1)nc(-c1ccoc1)n2C1CCCCC1`, the IC50 in test [1] came to 4000 nM.

As for `O=C(O)COc1ccc2[nH]cc(C[C@H](NC(=O)c3ccc4c(c3)nc(-c3ccoc3)n4C3CCCCC3)C(=O)O)c2c1`, the EC50 in test [2] was determined as 65000 nM.
